ChEMBL document CHEMBL1139851, “Synthesis and SAR of [1,2,4]triazolo[1,5-a]pyrimidines, a class of anticancer agents with a unique mechanism of tubulin inhibition” (J Med Chem, 2007)
Active and inactive are the calls of the source. The rule behind the calls is not given here.

Key:
COLO 205 = experiment: Cytotoxicity against COLO205 cells; type: cell-based; details: Homo sapiens
Procedure, shortened: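 MTS cytotoxicity assay in COLO 205 cells. Trypsinized cells were plated at 1000/well and preincubated about 24 h at 37 °C in 5% CO2. Compounds were added as nine serial 2-fold DMSO dilutions, final top concentration typically 5 µM, and cells were cultured 3 days. Absorbance was normalized to a time-0 plate. IC50 was read from a 10-concentration dose-response curve run in triplicate.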

U-87MG ATCC [1] = experiment: Antitumor activity against U87-MG cells xenografted in iv dosed athymic nu/nu mouse; type: functional, organism-based; details: Homo sapiens
Procedure, shortened: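 Female athymic nu/nu mice received 1 × 10⁶ U87-MG cells subcutaneously in the flank. Once tumors reached 80-120 mg they were randomized into groups of 5-10. Compound was given iv in Klucel or 0.9% saline; controls got vehicle alone. Tumor volume was (length × width²)/2, compared with vehicle by one-sided Student's t-test, p ≤ 0.05.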

[2] = Antiproliferative activity against KB8.5 cells expressing MDR1; type: functional, cell-based; details: Homo sapiens
Procedure, shortened: (§1)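 KB, KB 8.5 and KB V1 lines differ in P-gp (MDR1) level. Growth-inhibition IC50 was taken from a dose-response curve at 10 concentrations in duplicate.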

KB [3] = experiment: Ratio of IC50 for KB8.5 cells to IC50 for KB cells; type: functional, Homo sapiens
Procedure, shortened: (§2)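 Resistance ratio is IC50 on KB 8.5 or KB V1 cells divided by IC50 on parental KB cells, each from 10-concentration duplicate dose-response curves.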

[4] = Antiproliferative activity against KBV1 cells expressing MDR1; type: functional, cell-based; details: Homo sapiens, KB-V1; procedure, shortened: as §1
KB [5] = experiment: Antiproliferative activity against KB cells expressing MDR1; type: functional, cell-based; details: Homo sapiens; procedure, shortened: as §1
U-87MG ATCC [6] = experiment: Antitumor activity against U87-MG cells xenografted in orally dosed athymic nu/nu mouse; type: functional, organism-based; details: Homo sapiens
Procedure, shortened: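 U87-MG flank xenografts (1 × 10⁶ cells, subcutaneous) were grown in female athymic nu/nu mice and staged at 80-120 mg. Compound was given by oral gavage on days 0 and 7 after staging. Controls received Klucel vehicle […], with nine animals per group. Tumor volume was (length × width²)/2, tested by one-sided Student's t-test.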

[7] = Ratio of IC50 for KBV1 cells to IC50 for KB cells; type: functional, Homo sapiens; procedure, shortened: as §2
HeLa [8] = experiment: Induction of apoptosis in HeLa cells assessed as effect on sub-G1 population; type: functional, cell-based; details: Homo sapiens
HeLa [9] = experiment: Induction of apoptosis in HeLa cells assessed as increase in sub-G1 population at 1 uM; type: functional, cell-based; details: Homo sapiens
Tubulin (Homo sapiens) [10] = target: T1, Tubulin (Homo sapiens) (UniProt P68371+Q9H4B7+P0DPH7+P68366+Q13509+Q71U36+P04350+Q3ZCM7+P07437+P68363+Q9BQE3+Q6PEY2+Q13885+Q9BVA1+Q9BUF5); experiment: Displacement of [3H]vinblastine from tubulin; type: protein-complex assay
[11] = Metabolic stability in rat liver microsomes; type: ADME, Microsome
Tubulin (Homo sapiens) [12] = target: T1, Tubulin (Homo sapiens); experiment: Displacement of [3H]colchicine from tubulin; type: protein-complex assay
[13] = Solubility in water at pH 6.74; type: physicochemical
[14] = Metabolic stability in mouse liver microsomes; type: ADME, Microsome
[15] = Solubility in water at pH 5.48; type: physicochemical
[16] = Clearance in rat; type: ADME, organism-based; details: in vivo
Tubulin (Homo sapiens) [17] = target: T1, Tubulin (Homo sapiens); experiment: Induction of MAP-rich tubulin polymerization at 2.7 uM; type: protein-complex assay
Tubulin (Homo sapiens) [18] = target: T1, Tubulin (Homo sapiens); experiment: Induction of tubulin polymerization in absence of GTP; type: protein-complex assay
HeLa [19] = experiment: Mitotic block in HeLa cells assessed as increase in G2/M peak by flow cytometry at >35 nM; type: functional, cell-based; details: Homo sapiens
HeLa [20] = experiment: Induction of apoptosis in HeLa cells assessed as increase in sub-G1 population at 35 nM; type: functional, cell-based; details: Homo sapiens
Homo sapiens = species on record: Homo sapiens; experiment: Displacement of [3H]paclitaxel from microtubules
[21] = Volume of distribution in rat; type: ADME, organism-based; details: in vivo, read-out: Vdss
A549 = experiment: Antitumor activity against A549 cells xenografted in athymic nu/nu mouse after iv administration; type: functional, organism-based
Procedure, shortened: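 Female athymic nu/nu mice were implanted subcutaneously in the flank with 1 × 10⁷ A549 cells. Animals were staged at about 300 (mm³/mg), then randomized into groups of 5-10. Dosing was iv on days 0, 7, 14 and 21, in Klucel or 0.9% saline; controls got vehicle. Tumor volume was (length × width²)/2. Analysis used a one-sided Student's t-test, p ≤ 0.05.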

[22] = Half life in rat; type: ADME, organism-based; details: in vivo
[23] = Oral bioavailability in rat; type: ADME, organism-based; details: in vivo

SMILES: C[C@H](Nc1c(-c2c(F)cc(OCCCCN(C)C)cc2F)c(Cl)nc2ncnn12)C(F)(F)F
- IC50 (COLO 205): 0.276 µM

SMILES: C[C@H](Nc1c(-c2c(F)ccc(F)c2F)c(Cl)nc2ncnn12)C(F)(F)F
- IC50 (COLO 205): 0.183 µM

SMILES: C[C@H](Nc1c(-c2c(F)cc(OCCCN(C)C)cc2F)c(Br)nc2ncnn12)C(F)(F)F
- IC50 (COLO 205): 0.096 µM

SMILES: C[C@H](Nc1c(-c2c(F)ccc(OCCCN(C)C)c2F)c(Cl)nc2ncnn12)C(F)(F)F
- IC50 (COLO 205): 0.785 µM

SMILES: C[C@H](Nc1c(-c2c(F)ccc(OCCN(C)C)c2F)c(Cl)nc2ncnn12)C(F)(F)F
- IC50 (COLO 205): 1.57 µM

SMILES: C[C@H](Nc1c(-c2c(F)cc(OCCO)cc2F)c(Cl)nc2ncnn12)C(F)(F)F
- IC50 (COLO 205): 0.422 µM

SMILES: C[C@H](Nc1c(-c2c(F)cc(OCCCO)cc2F)c(Cl)nc2ncnn12)C(F)(F)F
- IC50 (COLO 205): 0.067 µM

SMILES: C[C@H](Nc1c(-c2c(F)cc(OCCCN(C)C)cc2F)c(Cl)nc2ncnn12)C(F)(F)F.Cl
- Activity (U-87MG ATCC [1]): Active
- IC50 [2]: 0.033 µM
- Ratio IC50 (KB [3]): 1.8
- IC50 [4]: 0.114 µM
- IC50 (COLO 205): 0.056 µM
- IC50 (KB [5]): 0.0187 µM
- Activity (U-87MG ATCC [6]): Active
- Ratio IC50 [7]: 6.1

SMILES: C[C@H](Nc1c(-c2c(F)cc(N(C)CCCN(C)C)cc2F)c(Cl)nc2ncnn12)C(F)(F)F
- IC50 (COLO 205): 1.67 µM

SMILES: CC[C@]1(O)C[C@H]2CN(CCc3c([nH]c4ccccc34)[C@@](C(=O)OC)(c3cc4c(cc3OC)N(C=O)[C@H]3[C@@](O)(C(=O)OC)[C@H](OC(C)=O)[C@]5(CC)C=CCN6CC[C@]43[C@@H]65)C2)C1 [VINCRISTINE]
- IC50 [2]: 0.058 µM
- Ratio IC50 (KB [3]): 26
- Activity (HeLa [8]): inactive

SMILES: C[C@H](Nc1c(-c2c(F)cc(OCCCN3CCC3)cc2F)c(Cl)nc2ncnn12)C(F)(F)F
- IC50 (COLO 205): 0.326 µM

SMILES: C[C@H](Nc1c(-c2c(F)cc(OCCCN3CCCCC3)cc2F)c(Cl)nc2ncnn12)C(F)(F)F
- IC50 (COLO 205): 0.113 µM

SMILES: C[C@H](Nc1c(-c2c(F)cc(F)cc2F)c(Cl)nc2ncnn12)C(F)(F)F
- IC50 (COLO 205): 0.267 µM

SMILES: C[C@H](Nc1c(-c2ccc(F)cc2F)c(Cl)nc2ncnn12)C(F)(F)F
- IC50 (COLO 205): 0.953 µM

SMILES: C[C@H](Nc1c(-c2ccc(OCCCN(C)C)cc2F)c(Cl)nc2ncnn12)C(F)(F)F
- IC50 (COLO 205): 0.262 µM

SMILES: C[C@@H](Nc1c(-c2c(F)cc(F)cc2F)c(Cl)nc2ncnn12)C(F)(F)F
- IC50 (COLO 205): 0.705 µM

SMILES: C[C@H](Nc1c(-c2c(F)cc(OCCN3CCOCC3)cc2F)c(Cl)nc2ncnn12)C(F)(F)F
- IC50 (COLO 205): 0.245 µM

SMILES: CC(=O)O[C@@]12CO[C@@H]1C[C@H](O)[C@@]1(C)C(=O)[C@H](O)C3=C(C)[C@@H](OC(=O)[C@H](O)[C@@H](NC(=O)OC(C)(C)C)c4ccccc4)C[C@@](O)([C@@H](OC(=O)c4ccccc4)[C@H]21)C3(C)C
- Activity (HeLa [9]): Active

SMILES: C[C@H](Nc1c(-c2c(F)cc(OCCN(C)C)cc2F)c(Cl)nc2ncnn12)C(F)(F)F
- IC50 (COLO 205): 0.581 µM

SMILES: CCCCOc1cc(F)c(-c2c(Cl)nc3ncnn3c2N[C@@H](C)C(F)(F)F)c(F)c1
- IC50 (COLO 205): 1.9 µM

SMILES: C[C@H](Nc1c(-c2c(F)cc(OCCCCCO)cc2F)c(Cl)nc2ncnn12)C(F)(F)F
- IC50 (COLO 205): 0.214 µM

SMILES: C[C@H](Nc1c(-c2c(F)cc(OCCCN3CCCC3)cc2F)c(Cl)nc2ncnn12)C(F)(F)F
- Activity (U-87MG ATCC [1]): Active
- IC50 (COLO 205): 0.044 µM
- Activity (U-87MG ATCC [6]): Active

SMILES: C[C@H](Nc1c(-c2c(F)cc(OCCCN)cc2F)c(Cl)nc2ncnn12)C(F)(F)F
- IC50 (COLO 205): 0.452 µM

SMILES: CCN(C)CCCOc1cc(F)c(-c2c(Cl)nc3ncnn3c2N[C@@H](C)C(F)(F)F)c(F)c1
- IC50 (COLO 205): 0.048 µM

SMILES: CN(C)CCCOc1cc(F)c(-c2c(Cl)nc3ncnn3c2NCC(F)(F)F)c(F)c1.Cl
- Activity (U-87MG ATCC [1]): Active
- IC50 [2]: 0.038 µM
- Ratio IC50 (KB [3]): 2
- IC50 [4]: 0.263 µM
- IC50 (COLO 205): 0.053 µM
- IC50 (KB [5]): 0.0187 µM
- Activity (U-87MG ATCC [6]): Active
- Ratio IC50 [7]: 14

SMILES: C[C@H](Nc1c(-c2c(F)cc(CCCCN(C)C)cc2F)c(Cl)nc2ncnn12)C(F)(F)F
- IC50 (COLO 205): 0.665 µM

SMILES: C[C@H](Nc1c(-c2c(F)cc(OCCCCO)cc2F)c(Cl)nc2ncnn12)C(F)(F)F
- IC50 [2]: 0.07 µM
- Ratio IC50 (KB [3]): 1.6
- IC50 [4]: 0.067 µM
- IC50 (COLO 205): 0.151 µM
- IC50 (KB [5]): 0.042 µM
- Ratio IC50 [7]: 1.6

SMILES: C[C@H](Nc1c(-c2c(F)cc(F)cc2F)c(Br)nc2ncnn12)C(F)(F)F
- IC50 (COLO 205): 0.232 µM

SMILES: COc1cc2c(c(OC)c1OC)-c1ccc(OC)c(=O)cc1[C@@H](NC(C)=O)CC2
- Activity (HeLa [8]): inactive

SMILES: C[C@H](Nc1c(-c2c(F)ccc(OCCCCN(C)C)c2F)c(Cl)nc2ncnn12)C(F)(F)F
- IC50 (COLO 205): 0.433 µM

SMILES: C[C@H](Nc1c(-c2c(F)cc(NCCCN(C)C)cc2F)c(Cl)nc2ncnn12)C(F)(F)F
- IC50 (COLO 205): 0.719 µM

SMILES: C[C@H](Nc1c(-c2c(F)cc(OCCCN3CCOCC3)cc2F)c(Cl)nc2ncnn12)C(F)(F)F
- Activity (U-87MG ATCC [1]): Active
- IC50 (COLO 205): 0.051 µM
- Activity (U-87MG ATCC [6]): Active

SMILES: Fc1cc(F)c(-c2c(Cl)nc3ncnn3c2NCC(F)(F)F)c(F)c1
- IC50 (COLO 205): 0.372 µM

SMILES: CNCCCOc1cc(F)c(-c2c(Cl)nc3ncnn3c2N[C@@H](C)C(F)(F)F)c(F)c1.Cl
- Activity (U-87MG ATCC [1]): Active
- Activity (Tubulin (Homo sapiens) [10]): Active
- half-life [11]: 1.47 h
- Activity (Tubulin (Homo sapiens) [12]): inactive
- IC50 [2]: 0.067 µM
- solubility [13]: 0.89 mg/mL
- half-life [14]: 7.22 h
- solubility [15]: 7.99 mg/mL
- Ratio IC50 (KB [3]): 2.9
- IC50 [4]: 0.953 µM
- IC50 (COLO 205): 0.031 µM
- IC50 (KB [5]): 0.023 µM
- clearance [16]: 0.84 L/h/kg
- Activity (Tubulin (Homo sapiens) [17]): Active
- Activity (Tubulin (Homo sapiens) [18]): Active
- Activity (HeLa [19]): Active
- Activity (U-87MG ATCC [6]): Active
- Activity (HeLa [20]): Active
- Activity (Homo sapiens): inactive
- Vd [21]: 14 L/kg
- Tumour inhibition (A549): Active
- half-life [22]: 13 h
- Ratio IC50 [7]: 41.5
- bioavailability [23]: 61%

SMILES: C[C@H](Nc1c(-c2c(F)cc(SCCCN(C)C)cc2F)c(Cl)nc2ncnn12)C(F)(F)F
- IC50 (COLO 205): 0.192 µM

SMILES: CCOCCCOc1cc(F)c(-c2c(Cl)nc3ncnn3c2N[C@@H](C)C(F)(F)F)c(F)c1
- IC50 (COLO 205): 0.269 µM
